Reference: ChEMBL document CHEMBL4393722, “Development of the "hidden" multifunctional agents for Alzheimer's disease” (Eur J Med Chem, 2019)
Calls of active or inactive are those of the source. The calls are words filed in the database; no cut-off is given here.

Experiments:
[1] = target: Amyloid-beta precursor protein (Homo sapiens) (UniProt P05067); assay: Inhibition of HFIP-pretreated amyloid beta (1 to 42) (unknown origin) self-aggregation at 20 uM after 72 hrs by uranyl acetate staining based transmission electron microscopy
In short: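 Aβ1-42 was incubated alone or with compound for 72 h at 37 °C. Fibril formation was then examined by transmission electron microscopy, with curcumin as positive control.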

[2] = Metal chelating activity assessed as compound-Cu2+ complex formation by measuring decrease in absorption with spectral shift to red end at 25 uM incubated for 5 mins in presence of 25 uM CuCl2 by UV-visible spectrophotometry
[3] = target: Amyloid-beta precursor protein (Homo sapiens) (UniProt P05067); assay: Inhibition of HFIP-pretreated amyloid beta (1 to 42) (unknown origin) self-aggregation at 20 uM after 48 hrs by thioflavin-T fluorescence assay
[4] = Metal chelating activity assessed as compound-Zn2+ complex formation at 25 uM incubated for 5 mins in presence of 25 uM ZnCl2 by UV-visible spectrophotometry
[5] = Metal chelating activity assessed as compound-Fe2+ complex formation at 25 uM incubated for 5 mins in presence of 25 uM FeSO4 by UV-visible spectrophotometry
hERG (KCNH2) = hERG (KCNH2) (Homo sapiens, UniProt Q12809); assay: Inhibition of human ERG expressed in CHO cells at 0.1 uM incubated for 1 min at -80 mV holding potential by manual patch clamp assay relative to control; format: cell-based; conditions: CHO cells expressing human ERG
Mus musculus = species on record: Mus musculus; assay: Cognition enhancement in scopolamine-induced amnesia mouse model by Morris water maze test; format: functional, organism-based

Sequence of Amyloid-beta precursor protein (Homo sapiens) (P05067 whole entry): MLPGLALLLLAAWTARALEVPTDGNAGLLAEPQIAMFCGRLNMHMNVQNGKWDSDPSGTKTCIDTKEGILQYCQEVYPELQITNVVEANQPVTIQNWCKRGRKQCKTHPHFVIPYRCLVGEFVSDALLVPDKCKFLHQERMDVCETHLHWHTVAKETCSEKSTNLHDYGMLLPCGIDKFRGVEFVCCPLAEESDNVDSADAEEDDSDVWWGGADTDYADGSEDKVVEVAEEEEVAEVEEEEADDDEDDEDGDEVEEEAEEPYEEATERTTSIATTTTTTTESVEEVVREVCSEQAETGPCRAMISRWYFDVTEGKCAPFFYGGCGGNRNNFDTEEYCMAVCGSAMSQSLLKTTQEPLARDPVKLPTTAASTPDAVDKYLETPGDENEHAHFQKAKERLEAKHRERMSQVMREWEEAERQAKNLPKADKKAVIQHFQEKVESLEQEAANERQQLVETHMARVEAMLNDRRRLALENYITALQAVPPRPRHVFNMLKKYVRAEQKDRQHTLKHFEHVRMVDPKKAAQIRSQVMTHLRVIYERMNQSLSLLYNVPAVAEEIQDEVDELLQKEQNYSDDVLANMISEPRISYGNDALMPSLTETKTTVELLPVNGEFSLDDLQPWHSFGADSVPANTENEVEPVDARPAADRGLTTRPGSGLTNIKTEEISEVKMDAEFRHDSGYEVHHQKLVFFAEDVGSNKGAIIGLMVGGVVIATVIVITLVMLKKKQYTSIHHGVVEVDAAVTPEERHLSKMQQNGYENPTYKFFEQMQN
Sequence of hERG (KCNH2) (Q12809 whole entry): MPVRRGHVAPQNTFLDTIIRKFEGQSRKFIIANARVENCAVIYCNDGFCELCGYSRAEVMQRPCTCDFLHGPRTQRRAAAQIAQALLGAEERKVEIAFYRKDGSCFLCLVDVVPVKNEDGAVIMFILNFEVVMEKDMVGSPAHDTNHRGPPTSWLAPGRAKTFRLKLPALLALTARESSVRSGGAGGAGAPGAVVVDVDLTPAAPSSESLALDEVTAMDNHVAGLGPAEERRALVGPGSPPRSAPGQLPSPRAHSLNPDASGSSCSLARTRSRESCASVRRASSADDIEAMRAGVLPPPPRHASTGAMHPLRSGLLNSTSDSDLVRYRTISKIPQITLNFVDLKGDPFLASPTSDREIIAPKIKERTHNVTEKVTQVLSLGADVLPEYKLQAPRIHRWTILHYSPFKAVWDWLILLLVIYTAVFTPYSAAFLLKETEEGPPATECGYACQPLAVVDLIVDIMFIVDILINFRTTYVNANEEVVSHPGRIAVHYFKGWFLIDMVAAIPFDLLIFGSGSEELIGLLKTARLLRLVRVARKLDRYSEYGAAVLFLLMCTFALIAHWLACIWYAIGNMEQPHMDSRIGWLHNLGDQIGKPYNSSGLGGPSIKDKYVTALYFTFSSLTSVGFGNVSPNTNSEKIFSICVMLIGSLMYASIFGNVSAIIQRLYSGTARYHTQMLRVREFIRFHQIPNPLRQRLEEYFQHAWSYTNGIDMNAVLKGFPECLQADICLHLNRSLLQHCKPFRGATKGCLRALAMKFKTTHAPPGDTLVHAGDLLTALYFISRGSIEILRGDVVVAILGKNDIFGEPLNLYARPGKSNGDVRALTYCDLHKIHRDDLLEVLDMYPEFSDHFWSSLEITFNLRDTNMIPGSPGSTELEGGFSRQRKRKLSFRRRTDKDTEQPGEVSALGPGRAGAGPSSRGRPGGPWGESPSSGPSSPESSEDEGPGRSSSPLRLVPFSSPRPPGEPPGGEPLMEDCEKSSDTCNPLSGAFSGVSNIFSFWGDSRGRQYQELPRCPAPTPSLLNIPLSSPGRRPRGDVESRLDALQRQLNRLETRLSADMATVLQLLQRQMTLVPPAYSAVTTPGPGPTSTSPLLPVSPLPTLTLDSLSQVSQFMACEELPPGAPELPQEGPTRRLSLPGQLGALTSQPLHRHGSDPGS

Row | SMILES | inhibition [1] | Activity [2] | inhibition [3] [%] | Activity [4] | Activity [5] | inhibition at 1 min, 0.1 µM (hERG (KCNH2)) [%] | Activity (Mus musculus)
1 | CC(c1cc(O)c2ncccc2c1)N(C)C (stereo not given) | Active | Active | 44 | Active | Active | – | –
2 | COc1cc(N)c(Cl)cc1C(=O)N[C@H]1CCN(CCCOc2ccc(F)cc2)C[C@H]1OC [REL-CISAPRIDE] | – | – | – | – | – | 89 | –
3 | Oc1c(I)cc(Cl)c2cccnc12 | – | Active | – | Active | Active | – | inactive
